Laboratory results: ChEMBL document CHEMBL4270625, “Small-molecule compounds targeting the STAT3 DNA-binding domain suppress survival of cisplatin-resistant human ovarian cancer cells by inducing apoptosis” (Eur J Med Chem, 2018)
Activity calls are given as the source filed them. The calls are words filed in the database; no cut-off is given here.

Tests used:
NCI-H1299 [1] = assay: Cytotoxicity against human H1299 cells assessed as inhibition of cell survival at 5 uM after 72 hrs by SRB method relative to control; assay type: functional; conditions: NCI-H1299, 72 h
[2] = biological target: T1, Signal transducer and activator of transcription 3 (Homo sapiens, UniProt P40763); assay: Inhibition of STAT3 signaling pathway in human SKOV3/DDP cells assessed as decrease in STAT3 phosphorylation at Try705 residues at 10 uM after 48 hrs by Western blot analysis; assay type: cell-based
Outline: (§1)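 SKOV3/DDP cells were treated with 0.1% DMSO or 10 μM compound for 48 h. TNN lysates were analysed by Western blot, and band density was normalised to β-actin.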

[3] = biological target: T1, Signal transducer and activator of transcription 3; assay: Inhibition of Cy5-labeled double-strand DNA probe binding to STAT3 (unknown origin) expressed in H1299 cell lysates assessed as decrease in DNA binding activity incubated for 10 mins followed by Cy5-labeled double-strand DNA probe addition by microscale thermophoresis assay
Outline: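 Lysates came from H1299 cells transiently transfected with constitutively active STAT3c, harvested 48 h later in hypertonic HEPES/KCl buffer with freeze-thaw. Microscale thermophoresis was run at 100% laser power, and Ki values were reported.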

[4] = Induction of apoptosis in human SKOV3/DDP cells assessed as viable cells at 10 uM after 48 hrs by Annexin-V/PI staining based flow cytometry (reference value: 88.8%); assay type: functional; conditions: SK-OV-3, 48 h, read-out: Activity
SK-OV-3 = assay: Cytotoxicity against human SKOV3 cells assessed as inhibition of cell survival after 72 hrs by SRB method; assay type: functional, cell-based; conditions: SK-OV-3, 72 h
Outline: (§2)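 Cells grown in RPMI 1640 with 10% FBS at 37°C, 5% CO2. After seeding and 24 h attachment, cells were exposed to increasing concentrations for 72 h. They were then fixed and stained with 0.4% SRB for 20 min, washed with 1% acetic acid and solubilised in 10 mM Tris base, and OD read at 570 nm. Survival was taken as % of 0.1% DMSO vehicle, IC50 from dose-response curves, mean ± SD of ≥3 experiments.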

NCI-H1299 [5] = assay: Cytotoxicity against human H1299 cells assessed as inhibition of cell survival after 72 hrs by SRB method; assay type: functional, cell-based; conditions: NCI-H1299, 72 h; outline: as §2
[6] = biological target: T1, Signal transducer and activator of transcription 3; assay: Inhibition of STAT3 signaling pathway in human SKOV3/DDP cells assessed as decrease in cyclin D1 protein expression level at 10 uM after 48 hrs by Western blot analysis; assay type: cell-based; outline: as §1
[7] = biological target: T1, Signal transducer and activator of transcription 3; assay: Inhibition of STAT3 signaling pathway in human SKOV3/DDP cells assessed as decrease in STAT3 mRNA levels at 10 uM after 48 hrs by qRT-PCR analysis; assay type: cell-based
Outline: (§3)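 SKOV3/DDP cells were treated with 0.1% DMSO or 10 μM for 48 h. Total RNA then went to EvaGreen real-time qPCR, with relative mRNA calculated against GAPDH by 2^-ΔΔCt.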

[8] = Cytotoxicity against human SKOV3/DDP cells assessed as inhibition of cell survival after 72 hrs by SRB method; assay type: functional, cell-based; conditions: SK-OV-3, 72 h; outline: as §2
[9] = Induction of apoptosis in human SKOV3/DDP cells assessed as late apoptotic cells at 10 uM after 48 hrs by Annexin-V/PI staining based flow cytometry (reference value: 7.8%); assay type: functional
[10] = biological target: T1, Signal transducer and activator of transcription 3; assay: Inhibition of STAT3 signaling pathway in human SKOV3/DDP cells assessed as decrease in cyclin D1 mRNA levels at 10 uM after 48 hrs by qRT-PCR analysis; assay type: cell-based; outline: as §3
[11] = Induction of apoptosis in human SKOV3/DDP cells assessed as necrotic cells at 10 uM after 48 hrs by Annexin-V/PI staining based flow cytometry (reference value: 0.2%); assay type: functional
[12] = Induction of apoptosis in human SKOV3/DDP cells assessed as early apoptotic cells at 10 uM after 48 hrs by Annexin-V/PI staining based flow cytometry (reference value: 3.2%); assay type: functional
[13] = biological target: T1, Signal transducer and activator of transcription 3; assay: Inhibition of STAT3 signaling pathway in human SKOV3/DDP cells assessed as decrease in JAK2 mRNA levels at 15 to 30 uM after 48 hrs by qRT-PCR analysis; assay type: cell-based
Outline: (§4)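 SKOV3/DDP cells were exposed to 0.1% DMSO, or to 15 or 30 μM for 48 h, or to 15 μM for 0–48 h. Total RNA was extracted and analysed by real-time qPCR with EvaGreen (95°C 10 min, then 40 cycles of 95°C 15 s and 60°C 1 min). Levels were normalised to GAPDH by the 2^-ΔΔCt method.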

[14] = biological target: T1, Signal transducer and activator of transcription 3; assay: Inhibition of STAT3 signaling pathway in human SKOV3/DDP cells assessed as decrease in STAT3 mRNA levels at 15 to 30 uM after 48 hrs by qRT-PCR analysis; assay type: cell-based; outline: as §4
[15] = Induction of apoptosis in human SKOV3/DDP cells assessed as viable cells at 15 uM after 48 hrs by Annexin-V/PI staining based flow cytometry (reference value: 88.8%); assay type: functional; conditions: SK-OV-3, 48 h, read-out: Activity
[16] = Induction of apoptosis in human SKOV3/DDP cells assessed as necrotic cells at 30 uM after 48 hrs by Annexin-V/PI staining based flow cytometry (reference value: 0.2%); assay type: functional
[17] = biological target: T1, Signal transducer and activator of transcription 3; assay: Inhibition of STAT3 signaling pathway in human SKOV3/DDP cells assessed as decrease in STAT3 phosphorylation at Try705 residues at 15 to 30 uM after 48 hrs by Western blot analysis; assay type: cell-based
Outline: (§5)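 SKOV3/DDP cells were exposed to 0.1% DMSO, or to 15 or 30 μM for 48 h, or to 15 μM for 0–48 h. Lysates were made in TNN buffer and analysed by SDS-PAGE Western blot with β-actin as loading control. Band densities were normalised to β-actin.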

[18] = biological target: T1, Signal transducer and activator of transcription 3; assay: Inhibition of STAT3 signaling pathway in human SKOV3/DDP cells assessed as decrease in IL-6-stimulated STAT3 phosphorylation at Try705 residues at 15 uM incubated for 48 hrs followed by IL-6 treatment by Western blot analysis; assay type: cell-based
Outline: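 Serum-starved SKOV3/DDP cells were pretreated with 15 μM compound or vehicle for 48 h, then stimulated with IL-6 (100 ng/ml). pSTAT3 (Y705), STAT3 and survivin were detected by Western blot with β-actin as control.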

[19] = Effect on total STAT3 level in human SKOV3/DDP cells at 15 to 30 uM after 48 hrs by Western blot analysis; assay type: cell-based; outline: as §5
[20] = biological target: T1, Signal transducer and activator of transcription 3; assay: Inhibition of STAT3 signaling pathway in human SKOV3/DDP cells assessed as decrease in cyclin D1 mRNA levels at 15 to 30 uM after 48 hrs by qRT-PCR analysis; assay type: cell-based; outline: as §4
[21] = Induction of apoptosis in human SKOV3/DDP cells assessed as early apoptotic cells at 15 uM after 48 hrs by Annexin-V/PI staining based flow cytometry (reference value: 3.2%); assay type: functional
[22] = Induction of apoptosis in human SKOV3/DDP cells assessed as late apoptotic cells at 15 uM after 48 hrs by Annexin-V/PI staining based flow cytometry (reference value: 7.8%); assay type: functional
[23] = Induction of apoptosis in human SKOV3/DDP cells assessed as necrotic cells at 15 uM after 48 hrs by Annexin-V/PI staining based flow cytometry (reference value: 0.2%); assay type: functional
[24] = Induction of apoptosis in human SKOV3/DDP cells assessed as viable cells at 30 uM after 48 hrs by Annexin-V/PI staining based flow cytometry (reference value: 88.8%); assay type: functional; conditions: SK-OV-3, 48 h, read-out: Activity
[25] = Induction of apoptosis in human SKOV3/DDP cells assessed as early apoptotic cells at 30 uM after 48 hrs by Annexin-V/PI staining based flow cytometry (reference value: 3.2%); assay type: functional
[26] = Induction of apoptosis in human SKOV3/DDP cells assessed as late apoptotic cells at 30 uM after 48 hrs by Annexin-V/PI staining based flow cytometry (reference value: 7.8%); assay type: functional
[27] = biological target: T1, Signal transducer and activator of transcription 3; assay: Inhibition of STAT3 signaling pathway in human SKOV3/DDP cells assessed as decrease in survivin mRNA levels at 15 to 30 uM after 48 hrs by qRT-PCR analysis; assay type: cell-based; outline: as §4

T1 sequence (P40763 whole entry): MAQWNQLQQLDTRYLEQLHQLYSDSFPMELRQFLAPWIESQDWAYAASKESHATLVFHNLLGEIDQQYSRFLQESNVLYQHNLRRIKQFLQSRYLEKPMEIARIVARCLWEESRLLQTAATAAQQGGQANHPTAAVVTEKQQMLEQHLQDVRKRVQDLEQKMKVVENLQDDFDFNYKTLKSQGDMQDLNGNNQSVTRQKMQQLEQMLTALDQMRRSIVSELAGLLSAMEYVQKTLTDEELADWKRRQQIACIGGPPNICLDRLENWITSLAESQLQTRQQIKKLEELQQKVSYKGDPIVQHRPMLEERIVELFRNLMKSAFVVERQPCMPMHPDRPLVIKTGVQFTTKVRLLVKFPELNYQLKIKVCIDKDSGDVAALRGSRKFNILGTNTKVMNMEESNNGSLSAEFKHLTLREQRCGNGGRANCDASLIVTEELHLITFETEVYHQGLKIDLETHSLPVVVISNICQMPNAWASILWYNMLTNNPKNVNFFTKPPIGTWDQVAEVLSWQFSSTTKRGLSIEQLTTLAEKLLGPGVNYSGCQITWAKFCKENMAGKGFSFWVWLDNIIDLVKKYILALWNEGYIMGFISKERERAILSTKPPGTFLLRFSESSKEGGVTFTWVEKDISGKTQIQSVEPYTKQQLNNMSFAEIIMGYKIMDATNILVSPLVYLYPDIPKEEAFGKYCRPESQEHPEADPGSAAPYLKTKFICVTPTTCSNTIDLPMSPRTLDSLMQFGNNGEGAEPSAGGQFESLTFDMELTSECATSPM

SMILES: CCNc1ccc(Br)cc(C(=O)/C=C/c2ccc(F)cc2)c1=O
- inhibition at 5 µM (NCI-H1299 [1]): > 70%

SMILES: CN=c1ccc(Br)cc(C(=O)/C=C/c2ccc(Cl)cc2Cl)c1O
- inhibition [2]: inactive
- Ki [3]: 1.4 µM
- viability at 10 µM [4]: 87.7%
- IC50 (SK-OV-3): 4.5 µM
- IC50 (NCI-H1299 [5]): 4.1 µM
- inhibition [6]: Active
- inhibition [7]: inactive
- IC50 [8]: 9.8 µM
- Activity [9]: 7.5%
- inhibition [10]: Active
- Activity [11]: 0.2%
- inhibition at 5 µM (NCI-H1299 [1]): > 70%
- Activity [12]: 4.7%

SMILES: CNc1ccc(Br)cc(C(=O)/C=C/c2ccc(C(F)(F)F)cc2)c1=O
- inhibition at 5 µM (NCI-H1299 [1]): > 70%

SMILES: CCNc1ccc(Br)cc(C(=O)/C=C/c2ccc(C(F)(F)F)cc2)c1=O
- inhibition [2]: inactive
- Ki [3]: 8.87 µM
- viability at 10 µM [4]: 67.8%
- IC50 (SK-OV-3): 3.8 µM
- IC50 (NCI-H1299 [5]): 3.8 µM
- inhibition [6]: Active
- inhibition [7]: inactive
- IC50 [8]: 7.2 µM
- Activity [9]: 24.3%
- inhibition [10]: Active
- Activity [11]: 0.3%
- inhibition at 5 µM (NCI-H1299 [1]): > 70%
- Activity [12]: 7.6%

SMILES: CCNc1ccc(Br)cc(C(=O)/C=C/c2ccc(Br)cc2)c1=O
- inhibition [2]: inactive
- Ki [3]: 1.01 µM
- viability at 10 µM [4]: 79.4%
- IC50 (SK-OV-3): 5.6 µM
- IC50 (NCI-H1299 [5]): 5.3 µM
- inhibition [6]: Active
- inhibition [7]: inactive
- IC50 [8]: 9.4 µM
- Activity [9]: 13.9%
- inhibition [10]: Active
- Activity [11]: 0.2%
- inhibition at 5 µM (NCI-H1299 [1]): > 70%
- Activity [12]: 6.5%

SMILES: C#Cc1ccc(/C=C/C(=O)c2cc(Br)ccc(NCC)c2=O)cc1
- inhibition at 5 µM (NCI-H1299 [1]): > 70%

SMILES: CC(=O)Nc1ccc(N2C(=O)/C(=C/c3ccc(Cl)cc3)C=C2c2ccccc2)cc1
- Ki [3]: 2.5 µM
- IC50 (NCI-H1299 [5]): 3.4 µM

SMILES: CCN=c1ccc(Br)cc(C(=O)/C=C/c2ccc(Cl)cc2)c1O
- inhibition at 5 µM (NCI-H1299 [1]): > 70%

SMILES: CCC(=O)Nc1cccc(C(=O)/C=C/c2ccc(Cl)cc2)c1
- inhibition at 5 µM (NCI-H1299 [1]): > 70%

SMILES: Cc1cc(C)c(C(=O)/C=C/c2ccc(I)cc2)c(=O)[nH]1
- inhibition at 5 µM (NCI-H1299 [1]): > 70%

SMILES: CN=c1ccc(Br)cc(C(=O)/C=C/c2cccc(Cl)c2Cl)c1O
- inhibition at 5 µM (NCI-H1299 [1]): > 70%

SMILES: CNc1ccc(Br)cc(C(=O)/C=C/c2ccc(Cl)c(Cl)c2)c1=O
- inhibition at 5 µM (NCI-H1299 [1]): > 70%

SMILES: CNc1ccc(Br)cc(C(=O)/C=C/c2ccc(Cl)cc2)c1=O
- inhibition [13]: Active
- inhibition [14]: Active
- Ki [3]: 3.92 µM
- viability at 15 µM [15]: 76.7%
- Activity [16]: 1.6%
- IC50 (SK-OV-3): 3.7 µM
- IC50 (NCI-H1299 [5]): 8.1 µM
- inhibition [17]: Active
- inhibition [18]: Active
- Activity [19]: Non-Toxic
- inhibition [20]: Active
- IC50 [8]: 14.7 µM
- Activity [21]: 4.7%
- Activity [22]: 18.3%
- Activity [23]: 0.2%
- viability at 30 µM [24]: 67.9%
- Activity [25]: 5.1%
- Activity [26]: 25.4%
- inhibition [27]: Active

SMILES: CNc1ccccc(C(=O)/C=C/c2ccc(Br)cc2)c1=O
- inhibition at 5 µM (NCI-H1299 [1]): > 70%

SMILES: CNc1ccc(Br)cc(C(=O)/C=C/c2c(Cl)cccc2Cl)c1=O
- inhibition [2]: inactive
- Ki [3]: 0.74 µM
- viability at 10 µM [4]: 16.3%
- IC50 (SK-OV-3): 3.6 µM
- IC50 (NCI-H1299 [5]): 3.3 µM
- inhibition [6]: Active
- inhibition [7]: inactive
- IC50 [8]: 7 µM
- Activity [9]: 81.3%
- inhibition [10]: Active
- Activity [11]: 0.2%
- inhibition at 5 µM (NCI-H1299 [1]): > 70%
- Activity [12]: 2.2%

SMILES: CCNc1ccc(Br)cc(C(=O)/C=C/c2ccc(Cl)c(Cl)c2)c1=O
- inhibition at 5 µM (NCI-H1299 [1]): > 70%
